Data as given in ChEMBL document CHEMBL4043093, “2-Oxo-3, 4-dihydropyrimido[4, 5-d]pyrimidinyl derivatives as new irreversible pan fibroblast growth factor receptor (FGFR) inhibitors” (Eur J Med Chem, 2017).

What was measured:
[1] = target: Serine/threonine-protein kinase 38 (Homo sapiens) (UniProt Q15208); experiment: Inhibition of wild-type human partial length NDR1 (N33 to E449 residues) expressed in HEK293 cells assessed as residual activity at 1000 nM after 30 mins by Kinomescan method relative to control; format: cell-based
[2] = target: Phosphatidylinositol 4,5-bisphosphate 3-kinase catalytic subunit alpha isoform (Homo sapiens) (UniProt P42336); experiment: Inhibition of wild-type human partial length PIK3CA (R108 to N1068 residues) expressed in HEK293 cells assessed as residual activity at 1000 nM after 30 mins by Kinomescan method relative to control; format: cell-based
[3] = target: Ephrin type-B receptor 4 (Homo sapiens) (UniProt P54760); experiment: Inhibition of wild-type human partial length EPHB4 (H585 to G892 residues) expressed in Escherichia coli BL21 assessed as residual activity at 1000 nM after 30 mins by Kinomescan method relative to control
[4] = target: Tyrosine-protein kinase Fgr (Homo sapiens) (UniProt P09769); experiment: Inhibition of wild-type human partial length FGR (L233 to T529 residues) expressed in Escherichia coli BL21 assessed as residual activity at 1000 nM after 30 mins by Kinomescan method relative to control
[5] = target: G protein-coupled receptor kinase 4 (Homo sapiens) (UniProt P32298); experiment: Inhibition of wild-type human full length GRK4 (M1 to C578 residues) expressed in Escherichia coli BL21 assessed as residual activity at 1000 nM after 30 mins by Kinomescan method relative to control
Summary of the method: (§1)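 Single-concentration screen at 1 µM across a 456-kinase KINOMEscan panel. The read-out is Percent Control for each kinase.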

[6] = target: Mitogen-activated protein kinase 4 (Homo sapiens) (UniProt P31152); experiment: Inhibition of wild-type human partial length ERK4 (M1 to L365 residues) expressed in Escherichia coli BL21 assessed as residual activity at 1000 nM after 30 mins by Kinomescan method relative to control
[7] = target: cAMP-dependent protein kinase catalytic subunit PRKX (Homo sapiens) (UniProt P51817); experiment: Inhibition of wild-type human partial length PRKX (M1 to F358 residues) expressed in Escherichia coli BL21 assessed as residual activity at 1000 nM after 30 mins by Kinomescan method relative to control
[8] = target: Cyclin-dependent kinase 4/cyclin D1 (Homo sapiens) (UniProt P11802+P24385); experiment: Inhibition of wild-type human full length CDK4/cyclinD1 (M1 to E303 residues) expressed in HEK293 cells assessed as residual activity at 1000 nM after 30 mins by Kinomescan method relative to control; format: cell-based
Summary of the method: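 Single-point screen at a fixed 1 µM, run within a 456-kinase DiscoveRx KINOMEscan panel. Each kinase's read-out is Percent Control, i.e. signal relative to a control without compound. Hits were scored by a Percent Control < 35 cut-off, and an S(35) selectivity score was calculated across the non-mutant kinases.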

[9] = tested on: Receptor-type tyrosine-protein kinase FLT3 (Homo sapiens), P36888 [R834Q]; experiment: Inhibition of human partial length FLT3 R834Q mutant (V592 to Y969 residues) expressed in HEK293 cells assessed as residual activity at 1000 nM after 30 mins by Kinomescan method relative to control; format: cell-based
Summary of the method: (§2)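 KINOMEscan binding panel of 456 kinases, with the test compound at a single concentration of 1 µM. Read-out is Percent Control.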

[10] = target: Mitogen-activated protein kinase 12 (Homo sapiens) (UniProt P53778); experiment: Inhibition of wild-type human full length p38-gamma (M1 to L367 residues) expressed in HEK293 cells assessed as residual activity at 1000 nM after 30 mins by Kinomescan method relative to control; format: cell-based
[11] = target: Glycogen synthase kinase-3 beta (Homo sapiens) (UniProt P49841); experiment: Inhibition of wild-type human full length GSK3B (M1 to T433 residues) expressed in HEK293 cells assessed as residual activity at 1000 nM after 30 mins by Kinomescan method relative to control; format: cell-based; summary of the method: as §1
[12] = target: Serine/threonine-protein kinase 25 (Homo sapiens) (UniProt O00506); experiment: Inhibition of wild-type human partial length YSK1 (V14 to H295 residues) expressed in Escherichia coli BL21 assessed as residual activity at 1000 nM after 30 mins by Kinomescan method relative to control
[13] = target: Cyclin-dependent kinase 13 (Homo sapiens) (UniProt Q14004); experiment: Inhibition of wild-type human partial length CDC2L5 (H675 to S1054 residues) expressed in HEK293 cells assessed as residual activity at 1000 nM after 30 mins by Kinomescan method relative to control; format: cell-based
[14] = target: Tyrosine-protein kinase TXK (Homo sapiens) (UniProt P42681); experiment: Inhibition of wild-type human partial length TXK (L238 to W527 residues) expressed in Escherichia coli BL21 assessed as residual activity at 1000 nM after 30 mins by Kinomescan method relative to control
[15] = target: Serine/threonine-protein kinase MARK1 (Homo sapiens) (UniProt Q9P0L2); experiment: Inhibition of wild-type human partial length MARK1 (Q30 to T341 residues) expressed in Escherichia coli BL21 assessed as residual activity at 1000 nM after 30 mins by Kinomescan method relative to control
[16] = target: Serine/threonine-protein kinase MRCK beta (Homo sapiens) (UniProt Q9Y5S2); experiment: Inhibition of wild-type human partial length MRCKB (L56 to S417 residues) expressed in Escherichia coli BL21 assessed as residual activity at 1000 nM after 30 mins by Kinomescan method relative to control
[17] = target: Cyclin-dependent kinase 11B (Homo sapiens) (UniProt P21127); experiment: Inhibition of wild-type human partial length CDC2L1 (P353 to G692 residues) expressed in Escherichia coli BL21 assessed as residual activity at 1000 nM after 30 mins by Kinomescan method relative to control
[18] = target: Serine/threonine-protein kinase 17A (Homo sapiens) (UniProt Q9UEE5); experiment: Inhibition of wild-type human partial length DRAK1 (R32 to E363 residues) expressed in Escherichia coli BL21 assessed as residual activity at 1000 nM after 30 mins by Kinomescan method relative to control
[19] = target: Proto-oncogene tyrosine-protein kinase ROS (Homo sapiens) (UniProt P08922); experiment: Inhibition of wild-type human partial length ROS1 (A1921 to N2240 residues) expressed in Escherichia coli BL21 assessed as residual activity at 1000 nM after 30 mins by Kinomescan method relative to control
[20] = target: Ephrin type-A receptor 5 (Homo sapiens) (UniProt P54756); experiment: Inhibition of wild-type human partial length EPHA5 (T627 to V930 residues) expressed in Escherichia coli BL21 assessed as residual activity at 1000 nM after 30 mins by Kinomescan method relative to control
[21] = tested on: Phosphatidylinositol 4,5-bisphosphate 3-kinase catalytic subunit alpha isoform (Homo sapiens), P42336 [E545A]; experiment: Inhibition of human partial length PIK3CA E545A mutant (R108 to N1068 residues) expressed in HEK293 cells assessed as residual activity at 1000 nM after 30 mins by Kinomescan method relative to control; format: cell-based; summary of the method: as §2

Sequence of Phosphatidylinositol 4,5-bisphosphate 3-kinase catalytic subunit alpha isoform (Homo sapiens) (P42336 whole entry, the tested form may be a part, canonical isoform): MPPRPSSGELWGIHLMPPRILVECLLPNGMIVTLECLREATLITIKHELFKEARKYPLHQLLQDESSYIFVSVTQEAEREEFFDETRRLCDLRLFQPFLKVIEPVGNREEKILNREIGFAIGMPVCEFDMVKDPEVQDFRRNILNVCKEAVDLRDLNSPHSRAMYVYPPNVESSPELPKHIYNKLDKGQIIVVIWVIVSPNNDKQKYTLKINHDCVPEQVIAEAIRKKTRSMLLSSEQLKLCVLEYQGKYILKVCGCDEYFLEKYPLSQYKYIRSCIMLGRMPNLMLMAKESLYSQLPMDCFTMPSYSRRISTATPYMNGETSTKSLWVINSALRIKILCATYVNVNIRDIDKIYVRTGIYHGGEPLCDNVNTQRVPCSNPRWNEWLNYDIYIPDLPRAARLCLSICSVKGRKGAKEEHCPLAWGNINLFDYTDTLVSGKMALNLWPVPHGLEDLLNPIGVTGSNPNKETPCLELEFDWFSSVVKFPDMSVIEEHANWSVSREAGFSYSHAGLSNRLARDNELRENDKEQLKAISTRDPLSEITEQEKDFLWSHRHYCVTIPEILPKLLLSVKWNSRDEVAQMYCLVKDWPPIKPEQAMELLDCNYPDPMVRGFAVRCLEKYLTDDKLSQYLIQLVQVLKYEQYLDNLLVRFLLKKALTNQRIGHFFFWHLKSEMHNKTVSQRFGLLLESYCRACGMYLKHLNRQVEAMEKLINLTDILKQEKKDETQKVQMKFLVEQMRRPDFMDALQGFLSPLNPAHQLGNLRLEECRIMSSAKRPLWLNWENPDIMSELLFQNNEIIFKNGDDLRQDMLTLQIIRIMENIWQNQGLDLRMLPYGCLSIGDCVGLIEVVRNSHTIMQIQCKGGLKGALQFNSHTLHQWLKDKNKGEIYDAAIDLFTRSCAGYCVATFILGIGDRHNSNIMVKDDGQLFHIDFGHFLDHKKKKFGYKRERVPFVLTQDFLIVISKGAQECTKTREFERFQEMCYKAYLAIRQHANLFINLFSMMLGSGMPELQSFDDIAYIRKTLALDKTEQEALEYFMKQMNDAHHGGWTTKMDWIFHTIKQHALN
Sequence of Glycogen synthase kinase-3 beta (Homo sapiens) (P49841 whole entry, looked up, the tested form may be a part): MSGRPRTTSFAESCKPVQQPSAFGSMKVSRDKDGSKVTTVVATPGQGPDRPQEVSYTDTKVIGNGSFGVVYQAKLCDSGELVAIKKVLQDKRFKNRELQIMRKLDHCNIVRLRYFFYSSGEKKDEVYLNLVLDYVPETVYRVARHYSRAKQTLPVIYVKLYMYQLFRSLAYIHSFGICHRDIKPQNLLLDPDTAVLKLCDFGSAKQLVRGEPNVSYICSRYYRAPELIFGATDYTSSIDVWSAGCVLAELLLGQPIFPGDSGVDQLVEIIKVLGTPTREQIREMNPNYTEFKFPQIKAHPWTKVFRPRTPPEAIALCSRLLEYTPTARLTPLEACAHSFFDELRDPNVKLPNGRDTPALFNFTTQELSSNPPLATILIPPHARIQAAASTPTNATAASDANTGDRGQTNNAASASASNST
Sequence of Ephrin type-A receptor 5 (Homo sapiens) (P54756 whole entry, the tested form may be a part, canonical isoform): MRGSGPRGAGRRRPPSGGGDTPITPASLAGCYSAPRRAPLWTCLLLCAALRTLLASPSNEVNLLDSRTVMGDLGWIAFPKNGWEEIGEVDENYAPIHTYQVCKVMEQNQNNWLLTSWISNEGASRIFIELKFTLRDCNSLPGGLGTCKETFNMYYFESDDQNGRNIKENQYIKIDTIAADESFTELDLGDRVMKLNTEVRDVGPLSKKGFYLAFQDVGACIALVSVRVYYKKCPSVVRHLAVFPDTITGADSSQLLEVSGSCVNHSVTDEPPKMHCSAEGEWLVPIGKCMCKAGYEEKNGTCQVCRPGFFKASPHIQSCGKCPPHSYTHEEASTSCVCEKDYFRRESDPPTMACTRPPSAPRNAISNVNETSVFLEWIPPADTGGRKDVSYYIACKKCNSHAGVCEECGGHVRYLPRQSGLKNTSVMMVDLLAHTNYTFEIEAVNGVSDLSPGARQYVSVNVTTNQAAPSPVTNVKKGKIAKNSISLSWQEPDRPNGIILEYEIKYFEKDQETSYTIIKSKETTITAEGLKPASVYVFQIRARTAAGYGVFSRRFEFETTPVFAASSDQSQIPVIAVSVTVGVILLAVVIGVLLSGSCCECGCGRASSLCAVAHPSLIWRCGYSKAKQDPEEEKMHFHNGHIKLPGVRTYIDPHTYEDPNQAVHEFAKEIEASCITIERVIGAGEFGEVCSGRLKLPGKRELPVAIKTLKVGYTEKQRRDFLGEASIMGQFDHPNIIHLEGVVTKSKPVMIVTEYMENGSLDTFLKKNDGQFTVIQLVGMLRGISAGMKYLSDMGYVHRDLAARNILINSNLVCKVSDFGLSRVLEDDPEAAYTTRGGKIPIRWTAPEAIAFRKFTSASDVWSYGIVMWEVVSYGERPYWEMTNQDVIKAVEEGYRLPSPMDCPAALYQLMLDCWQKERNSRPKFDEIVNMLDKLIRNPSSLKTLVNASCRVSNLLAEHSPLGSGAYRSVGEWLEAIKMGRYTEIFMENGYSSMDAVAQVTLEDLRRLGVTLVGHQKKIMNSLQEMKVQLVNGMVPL
Sequence of Serine/threonine-protein kinase MRCK beta (Homo sapiens) (Q9Y5S2 whole entry, the tested form may be a part): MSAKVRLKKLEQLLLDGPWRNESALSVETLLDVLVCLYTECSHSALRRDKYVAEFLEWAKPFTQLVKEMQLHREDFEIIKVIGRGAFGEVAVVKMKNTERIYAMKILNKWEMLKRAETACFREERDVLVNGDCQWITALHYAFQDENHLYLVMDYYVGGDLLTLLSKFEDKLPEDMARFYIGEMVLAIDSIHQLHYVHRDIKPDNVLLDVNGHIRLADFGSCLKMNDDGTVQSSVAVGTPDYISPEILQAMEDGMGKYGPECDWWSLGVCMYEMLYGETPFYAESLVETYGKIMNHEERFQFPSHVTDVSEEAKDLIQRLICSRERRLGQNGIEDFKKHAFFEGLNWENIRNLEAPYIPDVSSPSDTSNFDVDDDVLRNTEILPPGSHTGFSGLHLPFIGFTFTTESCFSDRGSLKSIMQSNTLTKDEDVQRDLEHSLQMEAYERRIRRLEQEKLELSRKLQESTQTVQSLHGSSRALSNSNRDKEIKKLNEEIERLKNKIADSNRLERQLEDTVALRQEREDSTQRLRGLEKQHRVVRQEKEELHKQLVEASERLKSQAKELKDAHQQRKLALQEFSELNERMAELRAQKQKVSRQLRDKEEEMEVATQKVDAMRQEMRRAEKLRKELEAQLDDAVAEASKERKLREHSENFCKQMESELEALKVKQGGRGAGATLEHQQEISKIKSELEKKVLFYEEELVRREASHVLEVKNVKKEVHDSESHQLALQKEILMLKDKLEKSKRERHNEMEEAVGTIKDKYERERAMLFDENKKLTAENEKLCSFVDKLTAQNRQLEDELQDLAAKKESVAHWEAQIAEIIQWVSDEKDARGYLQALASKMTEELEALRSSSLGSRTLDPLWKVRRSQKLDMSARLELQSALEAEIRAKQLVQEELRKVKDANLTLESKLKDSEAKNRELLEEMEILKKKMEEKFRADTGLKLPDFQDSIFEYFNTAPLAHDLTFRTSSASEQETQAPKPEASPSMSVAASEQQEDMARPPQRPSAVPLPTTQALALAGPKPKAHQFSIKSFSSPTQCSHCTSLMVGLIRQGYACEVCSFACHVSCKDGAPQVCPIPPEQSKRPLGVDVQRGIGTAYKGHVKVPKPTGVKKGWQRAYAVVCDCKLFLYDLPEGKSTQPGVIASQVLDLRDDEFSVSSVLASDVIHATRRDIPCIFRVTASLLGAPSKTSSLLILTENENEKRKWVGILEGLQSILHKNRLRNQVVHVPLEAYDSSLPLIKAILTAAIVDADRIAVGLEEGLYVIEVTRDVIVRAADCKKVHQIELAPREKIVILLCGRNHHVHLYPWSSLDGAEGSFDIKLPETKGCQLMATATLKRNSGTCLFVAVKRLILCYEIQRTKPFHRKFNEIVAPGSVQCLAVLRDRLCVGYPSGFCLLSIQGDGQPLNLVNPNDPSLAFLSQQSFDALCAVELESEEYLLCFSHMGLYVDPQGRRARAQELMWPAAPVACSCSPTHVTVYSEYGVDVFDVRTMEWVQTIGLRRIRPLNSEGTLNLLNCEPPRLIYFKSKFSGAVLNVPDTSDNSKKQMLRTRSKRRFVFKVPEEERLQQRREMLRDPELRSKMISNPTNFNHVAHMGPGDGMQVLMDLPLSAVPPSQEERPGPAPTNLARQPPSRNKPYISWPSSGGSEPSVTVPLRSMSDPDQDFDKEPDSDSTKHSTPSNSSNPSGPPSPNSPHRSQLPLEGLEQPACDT
Sequence of Cyclin-dependent kinase 11B (Homo sapiens) (P21127 whole entry, the tested form may be a part): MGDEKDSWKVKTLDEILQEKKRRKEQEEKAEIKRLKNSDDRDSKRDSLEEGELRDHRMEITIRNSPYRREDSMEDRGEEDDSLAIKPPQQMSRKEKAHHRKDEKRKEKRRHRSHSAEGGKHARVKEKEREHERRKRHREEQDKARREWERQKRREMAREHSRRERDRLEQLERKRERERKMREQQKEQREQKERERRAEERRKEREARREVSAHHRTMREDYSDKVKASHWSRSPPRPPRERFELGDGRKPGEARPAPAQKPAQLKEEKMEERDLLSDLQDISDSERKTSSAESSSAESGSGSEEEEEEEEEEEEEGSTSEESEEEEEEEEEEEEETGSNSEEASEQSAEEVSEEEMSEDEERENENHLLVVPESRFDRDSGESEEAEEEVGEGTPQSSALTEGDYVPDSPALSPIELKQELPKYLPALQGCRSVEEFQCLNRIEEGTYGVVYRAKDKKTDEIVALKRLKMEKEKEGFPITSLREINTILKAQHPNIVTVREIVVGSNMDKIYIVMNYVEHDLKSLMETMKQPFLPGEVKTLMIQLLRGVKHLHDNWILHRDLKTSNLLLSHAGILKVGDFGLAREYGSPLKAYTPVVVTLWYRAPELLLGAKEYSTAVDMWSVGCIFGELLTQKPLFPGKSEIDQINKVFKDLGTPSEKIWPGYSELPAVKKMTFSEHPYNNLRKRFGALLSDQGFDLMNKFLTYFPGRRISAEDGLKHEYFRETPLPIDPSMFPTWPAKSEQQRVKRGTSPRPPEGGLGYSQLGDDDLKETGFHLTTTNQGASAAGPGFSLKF

Question: Which results are given for `COc1cc(OC)c(Cl)c(N2Cc3cnc(Nc4ccc(F)cc4)nc3N(C3CCN(C(=O)/C=C/CN(C)C)CC3)C2=O)c1Cl`?
Answer: Activity [1]: 100%; Activity [2]: 100%; Activity [3]: 100%; Activity [4]: 19%; Activity [5]: 78%; Activity [6]: 94%; Activity [7]: 100%; Activity [8]: 100%; Activity [9]: 96%; Activity [10]: 89%; Activity [11]: 100%; Activity [12]: 97%; Activity [13]: 100%; Activity [14]: 99%; Activity [15]: 99%; Activity [16]: 100%; Activity [17]: 100%; Activity [18]: 96%; Activity [19]: 95%; Activity [20]: 100%; Activity [21]: 90%
